Experimental data: ChEMBL document CHEMBL5705899 (Biochem J, 2014)
Calls of active or inactive are those of the source. No cut-off for these calls is given here.

How the values were obtained:
[1] = target: Mitogen-activated protein kinase kinase kinase 11 (Homo sapiens) (UniProt Q16584); test: Inhibition of recombinant human N-terminal GST-tagged MLK3 (96 to 386 residues) expressed in baculovirus infected Sf21 cells assessed as remaining activity at 1 uM using MBP as substrate incubated for 30 mins in presence of [gamma-33P]ATP by filter binding method relative to control
[2] = target: Ephrin type-B receptor 3 (Homo sapiens) (UniProt P54753); test: Inhibition of recombinant human N-terminal His6-tagged EPHB3 (561 to 998 residues) expressed in Escherichia coli assessed as remaining activity at 1 uM using Poly(Glu, Tyr) as substrate incubated for 30 mins in presence of [gamma-33P]ATP by filter binding method relative to control
[3] = target: Tyrosine-protein kinase Fes/Fps (Homo sapiens) (UniProt P07332); test: Inhibition of human FES at 1 uM using polyEY as substrate in presence of 33P-ATP by ProQinase assay
[4] = target: Misshapen-like kinase 1 (Homo sapiens) (UniProt Q8N4C8); test: Inhibition of human MINK1 at 1 uM using RBER-CHKtide as substrate in presence of 33P-ATP by ProQinase assay
[5] = target: Macrophage-stimulating protein receptor (Homo sapiens) (UniProt Q04912); test: Inhibition of human RON at 1 uM using polyEY as substrate in presence of 33P-ATP by ProQinase assay
[6] = target: Megakaryocyte-associated tyrosine-protein kinase (Homo sapiens) (UniProt P42679); test: Inhibition of human MATK at 1 uM using polyEy as substrate in presence of 33P-ATP by ProQinase assay
[7] = target: Ephrin type-A receptor 8 (Homo sapiens) (UniProt P29322); test: Inhibition of human EPHA8 at 1 uM using polyEy as substrate in presence of 33P-ATP by ProQinase assay
[8] = target: Tyrosine-protein kinase Fgr (Homo sapiens) (UniProt P09769); test: Inhibition of human FGR at 1 uM using polyEY as substrate in presence of 33P-ATP by ProQinase assay
[9] = target: Platelet-derived growth factor receptor alpha (Homo sapiens) (UniProt P16234); test: Inhibition of human PDGFRalpha at 1 uM using Poly(Ala,Glu,Lys,Tyr) as substrate in presence of 33P-ATP by ProQinase assay
[10] = target: Mast/stem cell growth factor receptor Kit (Homo sapiens) (UniProt P10721); test: Inhibition of human KIT at 1 uM using polyEY as substrate in presence of 33P-ATP by ProQinase assay
[11] = target: Mitogen-activated protein kinase 3 (Homo sapiens) (UniProt P27361); test: Inhibition of human ERK1 at 1 uM using RBER-CHKtide as substrate in presence of 33P-ATP by ProQinase assay
[12] = target: Ribosomal protein S6 kinase alpha-6 (Homo sapiens) (UniProt Q9UK32); test: Inhibition of human RPS6KA6 at 1 uM using RBER-GSK3 as substrate in presence of 33P-ATP by ProQinase assay
[13] = target: Ribosomal protein S6 kinase alpha-4 (Homo sapiens) (UniProt O75676); test: Inhibition of human RPS6KA4 at 1 uM using RBER-CHKtide as substrate in presence of 33P-ATP by ProQinase assay
[14] = target: CDK6/cyclin D1 (Homo sapiens) (UniProt P24385+Q00534); test: Inhibition of human CDK6/CycD1 at 1 uM using RBER-CHKtide as substrate in presence of 33P-ATP by ProQinase assay; assay type: protein-complex assay
[15] = target: Cyclin-dependent kinase 1/cyclin B1 (Homo sapiens) (UniProt P06493+P14635); test: Inhibition of human CDK1/CycB1 at 1 uM using RBER-CHKtide as substrate in presence of 33P-ATP by ProQinase assay; assay type: protein-complex assay
[16] = target: Dual specificity protein kinase CLK3 (Homo sapiens) (UniProt P49761); test: Inhibition of human CLK3 at 1 uM using RB-S6P as substrate in presence of 33P-ATP by ProQinase assay
[17] = target: Homeodomain-interacting protein kinase 2 (Homo sapiens) (UniProt Q9H2X6); test: Inhibition of human HIPK2 at 1 uM using RBER-CHKtide as substrate in presence of 33P-ATP by ProQinase assay
[18] = target: STE20-like serine/threonine-protein kinase (Homo sapiens) (UniProt Q9H2G2); test: Inhibition of human SLK at 1 uM using RB-S6P as substrate in presence of 33P-ATP by ProQinase assay
[19] = target: cAMP-dependent protein kinase catalytic subunit PRKX (Homo sapiens) (UniProt P51817); test: Inhibition of human PRKX at 1 uM using RBER-GSK3 as substrate in presence of 33P-ATP by ProQinase assay
[20] = target: Mitogen-activated protein kinase 13 (Homo sapiens) (UniProt O15264); test: Inhibition of human p38delta at 1 uM using RBER-CHKtide as substrate in presence of 33P-ATP by ProQinase assay
[21] = target: Mitogen-activated protein kinase 15 (Homo sapiens) (UniProt Q8TD08); test: Inhibition of human ERK7 at 1 uM using RBER-CHKtide as substrate in presence of 33P-ATP by ProQinase assay
[22] = target: Phosphatidylinositol 4-kinase type 2-alpha (Homo sapiens, UniProt Q9BTU6); test: Inhibition of PI4K2alpha (unknown origin) at 1 uM
[23] = target: Phosphatidylinositol 4,5-bisphosphate 3-kinase catalytic subunit delta isoform (Homo sapiens) (UniProt O00329); test: Inhibition of p100delta (unknown origin) at 1 uM
PI3K p110 beta/p85 alpha = PI3K p110 beta/p85 alpha (Homo sapiens, UniProt P42338); test: Inhibition of human PIK3CB/PIK3R1 using PIP2/PS as substrate by ADP-Glo assay; assay type: protein-complex assay
[24] = target: Phosphatidylinositol 4-phosphate 3-kinase C2 domain-containing subunit alpha (Homo sapiens, UniProt O00443); test: Inhibition of human PIK3C2A using PIP2/PS as substrate by ADP-Glo assay
U2OS [25] = test: Inhibition of PI3K in human U2OS cells expressing GFP-PHAkt1 assessed as reduction in IGF-stimulated PtdIns(3,4,5)P3/PtdIns(3,4)P2 level […] at 1 uM pre incubated for 1 hr followed by IGF stimulation and measured after 15 mins by Alexa Fluor 488 staining based fluorescence microscopic analysis; assay type: subcellular; settings: time 1.25 hrs
U2OS [26] = test: Inhibition of PI3K in human U2OS cells expressing FLAG-tagged SGK3 assessed as reduction in NDRG1 phosphorylation at T346 residues at 0.01 to 1 uM 1 hr by immunoblot analysis; assay type: cell-based; settings: dose 0.01-1 µM
Method in brief: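 Flp-In T-REx U2OS cells were grown in McCoy medium with 10% FBS. Expression of C-terminally FLAG-tagged full-length SGK3 was induced with 0.01 mg/ml doxycycline for 24 h. Cells were treated with inhibitor for 1 h and lysed in phosphatase-inhibitor buffer. Lysates were cleared at 16000 g for 10 min at 4°C, protein was measured by Bradford, and phosphorylation was read by immunoblot with ECL detection.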

Sequence of Dual specificity protein kinase CLK3 (Homo sapiens) (P49761 whole entry, looked up): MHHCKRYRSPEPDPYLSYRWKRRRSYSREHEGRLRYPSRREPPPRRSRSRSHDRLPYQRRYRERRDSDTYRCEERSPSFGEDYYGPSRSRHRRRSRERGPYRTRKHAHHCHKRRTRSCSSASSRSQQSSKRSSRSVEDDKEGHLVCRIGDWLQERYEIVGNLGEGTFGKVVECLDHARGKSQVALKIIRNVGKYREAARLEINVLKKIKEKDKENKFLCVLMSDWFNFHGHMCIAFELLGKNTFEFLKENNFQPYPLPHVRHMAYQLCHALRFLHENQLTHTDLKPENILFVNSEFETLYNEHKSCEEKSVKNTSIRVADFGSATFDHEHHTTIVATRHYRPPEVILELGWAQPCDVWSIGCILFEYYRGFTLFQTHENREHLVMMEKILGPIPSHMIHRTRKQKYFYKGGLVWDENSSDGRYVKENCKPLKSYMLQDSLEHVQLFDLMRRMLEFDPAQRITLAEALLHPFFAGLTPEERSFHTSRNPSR
Sequence of Mast/stem cell growth factor receptor Kit (Homo sapiens) (P10721 whole entry): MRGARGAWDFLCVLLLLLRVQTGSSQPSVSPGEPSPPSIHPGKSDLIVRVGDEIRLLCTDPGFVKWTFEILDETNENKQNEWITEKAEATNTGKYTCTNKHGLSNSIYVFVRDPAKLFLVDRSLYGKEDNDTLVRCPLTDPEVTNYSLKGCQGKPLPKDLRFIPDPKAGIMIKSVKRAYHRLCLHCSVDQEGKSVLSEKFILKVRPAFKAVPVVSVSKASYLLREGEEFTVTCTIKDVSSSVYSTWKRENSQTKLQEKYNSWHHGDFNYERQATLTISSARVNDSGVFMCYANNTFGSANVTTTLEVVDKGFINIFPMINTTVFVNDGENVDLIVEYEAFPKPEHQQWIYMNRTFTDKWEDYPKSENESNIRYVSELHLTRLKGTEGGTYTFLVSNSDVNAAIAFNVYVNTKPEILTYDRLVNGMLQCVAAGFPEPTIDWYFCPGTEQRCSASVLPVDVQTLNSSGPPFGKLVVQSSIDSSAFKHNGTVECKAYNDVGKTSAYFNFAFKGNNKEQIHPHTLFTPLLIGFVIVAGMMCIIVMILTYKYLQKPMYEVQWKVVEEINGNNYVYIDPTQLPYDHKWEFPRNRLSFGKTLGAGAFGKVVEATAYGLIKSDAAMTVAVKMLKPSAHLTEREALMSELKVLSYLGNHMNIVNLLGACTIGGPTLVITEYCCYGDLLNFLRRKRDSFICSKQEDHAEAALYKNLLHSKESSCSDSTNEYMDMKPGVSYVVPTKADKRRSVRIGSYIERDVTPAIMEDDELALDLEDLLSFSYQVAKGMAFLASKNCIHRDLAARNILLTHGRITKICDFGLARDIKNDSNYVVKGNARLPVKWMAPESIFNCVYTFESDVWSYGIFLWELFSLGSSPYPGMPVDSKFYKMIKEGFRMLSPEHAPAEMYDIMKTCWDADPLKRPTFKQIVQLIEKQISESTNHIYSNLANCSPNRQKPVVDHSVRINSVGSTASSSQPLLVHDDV
Sequence of Cyclin-dependent kinase 1/cyclin B1 (Homo sapiens) (P06493 whole entry, looked up): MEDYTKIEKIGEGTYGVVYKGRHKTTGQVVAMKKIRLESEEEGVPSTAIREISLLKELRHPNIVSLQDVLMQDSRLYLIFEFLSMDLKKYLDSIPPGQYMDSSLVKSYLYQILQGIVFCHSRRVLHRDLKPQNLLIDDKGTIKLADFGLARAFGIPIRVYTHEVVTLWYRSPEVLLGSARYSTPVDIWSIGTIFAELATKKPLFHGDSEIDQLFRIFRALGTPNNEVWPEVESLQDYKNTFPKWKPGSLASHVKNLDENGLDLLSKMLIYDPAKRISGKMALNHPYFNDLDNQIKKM
Sequence of Cyclin-dependent kinase 1/cyclin B1 (Homo sapiens) (P14635 whole entry, looked up): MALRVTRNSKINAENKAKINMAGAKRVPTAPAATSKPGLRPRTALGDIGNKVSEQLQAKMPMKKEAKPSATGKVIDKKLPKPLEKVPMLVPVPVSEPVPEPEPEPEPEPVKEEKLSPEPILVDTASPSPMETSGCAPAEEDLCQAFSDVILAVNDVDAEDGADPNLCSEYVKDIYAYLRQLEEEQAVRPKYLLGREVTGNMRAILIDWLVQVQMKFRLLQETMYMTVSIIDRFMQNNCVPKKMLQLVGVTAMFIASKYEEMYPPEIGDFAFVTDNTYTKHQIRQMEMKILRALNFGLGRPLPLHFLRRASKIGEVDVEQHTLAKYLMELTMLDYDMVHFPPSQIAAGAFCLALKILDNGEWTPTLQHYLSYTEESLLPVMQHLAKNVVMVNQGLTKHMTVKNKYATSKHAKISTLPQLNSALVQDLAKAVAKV
Sequence of Phosphatidylinositol 4-phosphate 3-kinase C2 domain-containing subunit alpha (O00443 whole entry, the tested form may be a part): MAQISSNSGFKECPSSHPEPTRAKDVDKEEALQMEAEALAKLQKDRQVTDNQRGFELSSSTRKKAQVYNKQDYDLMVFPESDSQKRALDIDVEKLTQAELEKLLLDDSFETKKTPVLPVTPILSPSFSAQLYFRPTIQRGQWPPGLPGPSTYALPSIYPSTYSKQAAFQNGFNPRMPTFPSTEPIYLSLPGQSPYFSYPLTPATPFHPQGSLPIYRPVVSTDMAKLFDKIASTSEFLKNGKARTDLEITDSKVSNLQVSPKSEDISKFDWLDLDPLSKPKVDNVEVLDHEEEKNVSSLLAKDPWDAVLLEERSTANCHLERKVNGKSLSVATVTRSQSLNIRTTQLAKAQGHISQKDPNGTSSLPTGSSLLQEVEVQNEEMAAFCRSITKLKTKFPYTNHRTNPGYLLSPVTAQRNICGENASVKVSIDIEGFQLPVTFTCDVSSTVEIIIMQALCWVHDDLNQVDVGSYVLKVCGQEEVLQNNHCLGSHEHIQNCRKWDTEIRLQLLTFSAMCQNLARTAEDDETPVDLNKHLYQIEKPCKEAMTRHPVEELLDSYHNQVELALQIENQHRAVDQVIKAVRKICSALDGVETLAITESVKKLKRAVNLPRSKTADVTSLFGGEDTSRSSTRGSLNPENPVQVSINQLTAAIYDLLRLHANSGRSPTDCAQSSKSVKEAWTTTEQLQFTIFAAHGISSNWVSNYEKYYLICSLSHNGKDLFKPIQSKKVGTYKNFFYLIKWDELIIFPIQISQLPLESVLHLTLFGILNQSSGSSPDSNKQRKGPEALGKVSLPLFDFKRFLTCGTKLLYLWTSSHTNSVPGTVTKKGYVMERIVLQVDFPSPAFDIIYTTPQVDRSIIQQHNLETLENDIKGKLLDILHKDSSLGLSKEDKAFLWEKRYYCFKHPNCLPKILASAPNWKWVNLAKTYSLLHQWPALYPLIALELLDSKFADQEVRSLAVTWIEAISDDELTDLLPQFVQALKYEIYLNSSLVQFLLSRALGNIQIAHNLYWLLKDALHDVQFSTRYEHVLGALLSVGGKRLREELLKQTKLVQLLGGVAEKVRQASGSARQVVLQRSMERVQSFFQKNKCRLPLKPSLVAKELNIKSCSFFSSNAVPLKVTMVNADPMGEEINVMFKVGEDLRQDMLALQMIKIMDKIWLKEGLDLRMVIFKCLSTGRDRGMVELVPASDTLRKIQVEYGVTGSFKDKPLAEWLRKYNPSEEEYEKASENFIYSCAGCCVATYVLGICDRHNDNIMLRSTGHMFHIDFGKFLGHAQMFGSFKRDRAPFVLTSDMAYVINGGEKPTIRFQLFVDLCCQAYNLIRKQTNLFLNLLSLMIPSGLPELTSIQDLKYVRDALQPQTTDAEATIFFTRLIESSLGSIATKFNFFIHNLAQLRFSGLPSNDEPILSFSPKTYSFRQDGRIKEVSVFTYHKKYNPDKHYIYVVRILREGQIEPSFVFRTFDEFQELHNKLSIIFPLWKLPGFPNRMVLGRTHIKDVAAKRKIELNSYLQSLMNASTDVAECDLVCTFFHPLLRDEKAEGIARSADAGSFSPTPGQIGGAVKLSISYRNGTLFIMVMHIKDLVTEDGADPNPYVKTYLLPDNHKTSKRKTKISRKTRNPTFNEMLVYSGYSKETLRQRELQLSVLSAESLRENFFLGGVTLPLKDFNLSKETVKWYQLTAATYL
Sequence of Phosphatidylinositol 4,5-bisphosphate 3-kinase catalytic subunit delta isoform (Homo sapiens) (O00329 whole entry, canonical isoform): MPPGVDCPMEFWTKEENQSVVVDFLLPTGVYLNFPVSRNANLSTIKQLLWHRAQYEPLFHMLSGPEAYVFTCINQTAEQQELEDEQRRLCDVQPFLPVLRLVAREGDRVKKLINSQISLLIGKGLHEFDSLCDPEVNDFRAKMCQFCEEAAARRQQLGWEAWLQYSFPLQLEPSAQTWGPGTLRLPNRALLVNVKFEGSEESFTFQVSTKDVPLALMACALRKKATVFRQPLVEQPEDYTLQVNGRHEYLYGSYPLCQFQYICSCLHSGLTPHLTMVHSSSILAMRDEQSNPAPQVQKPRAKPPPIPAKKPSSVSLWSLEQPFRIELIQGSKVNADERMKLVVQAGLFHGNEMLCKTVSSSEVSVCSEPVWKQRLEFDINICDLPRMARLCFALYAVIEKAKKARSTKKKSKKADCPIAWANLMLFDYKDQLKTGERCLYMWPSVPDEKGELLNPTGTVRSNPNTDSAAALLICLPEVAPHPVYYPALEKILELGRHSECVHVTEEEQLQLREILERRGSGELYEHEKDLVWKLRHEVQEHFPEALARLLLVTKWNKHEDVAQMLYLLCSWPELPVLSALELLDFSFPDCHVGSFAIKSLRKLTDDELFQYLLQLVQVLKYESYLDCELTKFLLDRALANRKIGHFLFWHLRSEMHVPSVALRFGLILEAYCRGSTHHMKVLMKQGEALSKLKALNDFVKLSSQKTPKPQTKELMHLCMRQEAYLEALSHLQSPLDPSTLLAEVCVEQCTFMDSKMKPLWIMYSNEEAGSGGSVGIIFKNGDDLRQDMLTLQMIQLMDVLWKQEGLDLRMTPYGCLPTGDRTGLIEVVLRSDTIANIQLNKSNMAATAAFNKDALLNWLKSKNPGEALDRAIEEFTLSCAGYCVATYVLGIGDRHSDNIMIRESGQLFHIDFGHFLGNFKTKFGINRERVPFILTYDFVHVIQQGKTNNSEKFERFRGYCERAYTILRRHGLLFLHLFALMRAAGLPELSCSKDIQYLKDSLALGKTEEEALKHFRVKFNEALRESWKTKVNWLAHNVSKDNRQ

CC(C)(O)CNc1ncc(-c2ccnc(Nc3ccnc(Cl)c3)n2)c(CC2CC2)n1 was tested, and the Activity [1] was 129%, the Activity [2] was 111% and the inhibition [3] was “inactive”. The inhibition [4] was “inactive”, the inhibition [5] was “inactive” and the inhibition [6] was “inactive”. For the same compound, the inhibition [7] was “inactive”, the inhibition [8] was “inactive” and the inhibition [9] was “inactive”. For the same compound, the inhibition [10] was “inactive”, the inhibition [11] was “inactive” and the inhibition [12] was “inactive”. For the same compound, the inhibition [13] was “inactive”, the inhibition [14] was “inactive” and the inhibition [15] was “inactive”. For the same compound, the inhibition [16] was “inactive”, the inhibition [17] was “inactive” and the inhibition [18] was “inactive”. The inhibition [19] was “inactive”, the inhibition [20] was “inactive” and the inhibition [21] was “inactive”. For the same compound, the inhibition [22] was “inactive”, the inhibition [23] was “inactive” and the IC50 (PI3K p110 beta/p85 alpha) was over 10 µM. For the same compound, the IC50 [24] was over 10 µM, the inhibition (U2OS [25]) was “inactive” and the inhibition (U2OS [26]) was “Active”.
